Reference: ChEMBL document CHEMBL1154946, “Synthetic atpenin analogs: Potent mitochondrial inhibitors of mammalian and fungal succinate-ubiquinone oxidoreductase” (Bioorg Med Chem Lett, 2010)
Active and inactive are the calls of the source. No cut-off for these calls is given here.

What was measured:
[1] = Inhibition of Septoria nodorum sub-mitochondrial membrane SQR assessed as ubiquinol-dependent reduction of DCIP after 10 mins by spectrophotometry; parameters: species or system Parastagonospora nodorum
How it was run: (§1)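 Complex II (SQR) activity in sub-mitochondrial membranes from bovine heart or Septoria nodorum, run in plate format. 20 mM succinate serves as electron donor, with decyl ubiquinone as acceptor and DCIP as terminal dye acceptor. The reaction is started by adding succinate and runs 10 min. Read-out is spectrophotometric, giving IC50.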

[2] = Inhibition of bovine heart sub-mitochondrial membrane SQR assessed as ubiquinol-dependent reduction of DCIP after 10 mins by spectrophotometry; parameters: species or system Bos taurus; how it was run: as §1
Parastagonospora nodorum [3] = assay: Antifungal activity against Septoria nodorum at 200 ppm; assay type: functional, organism-based
Parastagonospora nodorum [4] = assay: Antifungal activity against Septoria nodorum at 200 ppm by whole plant assay; assay type: functional, organism-based

| Structure (SMILES) | IC50 [1] | IC50 [2] | Activity (Parastagonospora nodorum [3]) | Activity (Parastagonospora nodorum [4]) |
| --- | --- | --- | --- | --- |
| COc1[nH]c(C)c(C(=O)c2ccc(Cl)cc2)c(=O)c1OC | 14 µM | 13.8 µM | inactive | inactive |
| COc1nc(O)c(C(=O)C(C)c2ccccc2)c(O)c1OC (stereo not drawn) | 0.299 µM | 0.008 µM | inactive | inactive |
| CCCCC(CC)C(=O)c1c(O)nc(OC)c(OC)c1O (stereo not drawn) | 0.234 µM | 0.125 µM | inactive | inactive |
| COc1ccc(C(=O)c2c[nH]c(OC)c(OC)c2=O)cc1 | > 30 µM | > 30 µM | inactive | inactive |
| COc1[nH]cc(C(=O)c2ccccc2Oc2ccccc2)c(=O)c1OC | > 30 µM | > 30 µM | inactive | inactive |
| COc1nc(O)c(C(=O)C(C)CCC=C(C)C)c(O)c1OC (stereo not drawn) | 0.051 µM | 0.005 µM | inactive | inactive |
| COc1nc(OS(C)(=O)=O)c(C(=O)c2ccc(Cl)cc2)c(OS(C)(=O)=O)c1OC | > 30 µM | > 30 µM | inactive | inactive |
| COc1[nH]cc(C(=O)c2cccc(Cl)c2)c(=O)c1OC | > 30 µM | 6.56 µM | inactive | inactive |
| COc1nc(O)c(C(=O)C(c2ccccc2)c2ccccc2)c(O)c1OC | > 30 µM | 0.63 µM | inactive | inactive |
| COc1nc(OC(C)=O)c(C(=O)c2ccc(Cl)cc2)c(OC(C)=O)c1OC | > 30 µM | > 30 µM | inactive | inactive |
| COc1[nH]cc(C(=O)c2ccc(-c3ccccc3)cc2)c(=O)c1OC | 2.75 µM | 0.795 µM | inactive | inactive |
| CCC(C)C(=O)c1c(O)nc(OC)c(OC)c1O (stereo not drawn) | 2.58 µM | 0.096 µM | inactive | inactive |
| COc1[nH]c(=O)c(C(=O)[C@@H](C)C[C@H](C)[C@@H](Cl)CCl)c(O)c1OC [ATPENIN A5] | 0.011 µM | 0.004 µM | – | – |
| COc1nc(O)c(C(=O)C(C)Cc2ccc(C(C)(C)C)cc2)c(O)c1OC (stereo not drawn) | 0.024 µM | 0.008 µM | inactive | inactive |
| COc1[nH]cc(C(=O)c2ccc(Cl)cc2)c(=O)c1OC | 26.7 µM | 3.4 µM | inactive | inactive |
| COc1[nH]cc(C(=O)c2cccc(Oc3ccccc3)c2)c(=O)c1OC | 2.98 µM | 0.454 µM | inactive | inactive |
| COc1[nH]cc(C(=O)c2ccccc2Cl)c(=O)c1OC | > 30 µM | > 30 µM | inactive | inactive |
| COc1[nH]c(Br)c(C(=O)c2ccc(Cl)cc2)c(=O)c1OC | 1.94 µM | 1.27 µM | inactive | inactive |
| CCCCC(C)C(=O)c1c(O)nc(OC)c(OC)c1O (stereo not drawn) | 0.122 µM | 0.02 µM | inactive | inactive |
| COc1nc(O)c(C(=O)C2CCCCC2)c(O)c1OC | 1.78 µM | 0.127 µM | inactive | inactive |
| COc1[nH]c(OC)c(C(=O)c2ccc(Cl)cc2)c(=O)c1OC | > 30 µM | > 30 µM | inactive | inactive |
| CCC(C)C(=O)c1c[nH]c(OC)c(OC)c1=O (stereo not drawn) | > 30 µM | > 30 µM | inactive | inactive |
| COc1nc(O)c(C(=O)c2ccc(Cl)cc2)c(O)c1OC | > 30 µM | 0.326 µM | inactive | inactive |
| COc1[nH]cc(C(=O)c2ccc3ccccc3c2)c(=O)c1OC | 20.7 µM | 12.8 µM | inactive | inactive |
| COc1[nH]cc(C(=O)c2ccc(Oc3ccccc3)cc2)c(=O)c1OC | 4.08 µM | 0.492 µM | inactive | inactive |
| COc1nc(O)c(C(=O)c2cccc(Oc3ccccc3)c2)c(O)c1OC | 2.33 µM | 0.112 µM | inactive | inactive |
| O=C(Nc1ccccc1-c1ccc(Cl)cc1)c1cccnc1Cl [BOSCALID] | 0.245 µM | 1.79 µM | – | – |
| CCCCCCCCCC(C)C(=O)c1c(O)nc(OC)c(OC)c1O (stereo not drawn) | 0.004 µM | 0.003 µM | inactive | inactive |
